Assays:
Type in all cases: functional
Ovis aries [1] = assay: Antihelmethic activity expressed as the percentage of worms eliminated in the feces in sheep abomasum at peroral dose of 30 mg/kg against Trichostrongylus axei; conditions: route oral
Procedure, shortened: (§1)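 Sheep given a single dose, oral or subcutaneous. Total daily feces collected for 4 days after treatment and examined for expelled worms. Necropsy at day 7 after dosing; lungs, liver and gastrointestinal tract removed and remaining worms identified. Activity calculated by comparing worms passed in feces with those remaining at autopsy. Single animals per test unless otherwise indicated.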

Ovis aries [2] = assay: Antihelmethic activity expressed as the percentage of worms eliminated in the feces in sheep small intestine at peroral dose of 15 mg/kg against Trichostrongylus axei; conditions: route oral; procedure, shortened: as §1
Ovis aries [3] = assay: Antihelmethic activity expressed as the percentage of worms eliminated in the feces in sheep abomasum at peroral dose of 15 mg/kg against Trichostrongylus axei; conditions: route oral; procedure, shortened: as §1
Ovis aries [4] = assay: Antihelmethic activity expressed as the percentage of worms eliminated in the feces in sheep small intestine at peroral dose of 15 mg/kg against Strongyloides papillosus; conditions: route oral; procedure, shortened: as §1
Mus musculus = assay: Nematocidal activity against Nematospiroides dubius induced necropsy in mouse, after oral administration of 25 mg/kg of the compound
Procedure, shortened: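 Seven-week-old female LACA mice infected orally with 100 N. dubius L3 larvae; single gavage dose given at day 10 of infection, groups of four mice; necropsy 4 days later; percent activity from worm burdens of treated versus untreated groups.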

Ovis aries [5] = assay: Antihelmethic activity expressed as the percentage of worms eliminated in the feces in sheep small intestine at peroral dose of 30 mg/kg against Bunostomum trigonocephalum.; conditions: route oral; procedure, shortened: as §1
Ovis aries [6] = assay: Anthelmintic activity against adult liver fluke (Fasciola hepatica) in sheep, after peroral administration of 20 mg/kg was determined; conditions: route oral
Procedure, shortened: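 Sheep dosed with a single oral dose. Fecal fluke egg output monitored after treatment. Animals necropsied only if the fecal egg count fell. Postmortem Fasciola hepatica burdens compared with untreated control sheep (mean of 10 controls). Single animals per test unless otherwise indicated, with group size given in parentheses. I denotes no effect on fecal fluke egg output.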

Ovis aries [7] = assay: Antihelmethic activity expressed as the percentage of worms eliminated in the feces in sheep abomasum at subcuteneous dose of 30 mg/kg against Trichostrongylus axei; procedure, shortened: as §1
Ovis aries [8] = organism: Ovis aries; assay: (§2) Antihelmethic activity expressed as the percentage of worms eliminated in the feces in sheep species.
Procedure, shortened: (§3)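 Sheep; total daily faeces collected for 4 days after treatment and searched for expelled worms; necropsy 7 days post-dose with lungs, liver and GI tract examined and worms identified; activity from worms passed in faeces versus worms remaining in host at autopsy.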

Ovis aries [9] = assay: Antihelmethic activity expressed as the percentage of worms eliminated in the feces in sheep small intestine at subcuteneous dose of 30 mg/kg against Cooperia curticei; procedure, shortened: as §1
Ovis aries [10] = assay: Antihelmethic activity expressed as the percentage of worms eliminated in the feces in sheep large bowel at subcuteneous dose of 30 mg/kg against Trichuris ovis.; procedure, shortened: as §1
Ovis aries [11] = assay: Antihelmethic activity expressed as the percentage of worms eliminated in the feces in sheep small intestine at peroral dose of 15 mg/kg against Capillaria species.; conditions: route oral; procedure, shortened: as §1
Ovis aries [12] = assay: Antihelmethic activity expressed as the percentage of worms eliminated in the feces in sheep small intestine at peroral dose of 15 mg/kg against Bunostomum trigonocephalum.; conditions: route oral; procedure, shortened: as §1
Ovis aries [13] = assay: Antihelmethic activity expressed as the percentage of worms eliminated in the feces in sheep […] at subcuteneous dose of 30 mg/kg against Liver fluke Fasciola hepatica.
Ovis aries [14] = assay: Antihelmethic activity expressed as the percentage of worms eliminated in the feces in sheep small intestine at peroral dose of 30 mg/kg against Strongyloides papillosus; conditions: route oral; procedure, shortened: as §1
Ovis aries [15] = organism: Ovis aries; assay: as §2; procedure, shortened: as §3; remark: listed apart in the source

## CS/C(=N\c1cccc(C2CN3CCSC3=N2)c1)Nc1ccc(C#N)cc1 (stereo unspecified)
Ovis aries [1]
  Activity: 100%
Ovis aries [2]
  Activity: 100%
Ovis aries [3]
  Activity: 92%
Ovis aries [4]
  Activity: 100%
Mus musculus
  Activity: 68%
Ovis aries [5]
  Activity: 100%
Ovis aries [6]
  Activity: 89%
Ovis aries [7]
  Activity: 100%
Ovis aries [8]
  Activity: 100%
Ovis aries [9]
  Activity: 91%
Ovis aries [10]
  Activity: 100%
Ovis aries [11]
  Activity: 0%
Ovis aries [12]
  Activity: 100%
Ovis aries [13]
  Activity: 100%
Ovis aries [14]
  Activity: 100%
Ovis aries [15]
  Activity: 100%

Reference: ChEMBL document CHEMBL1123619, “Isothiourea derivatives of 6-phenyl-2,3,5,6-tetrahydroimidazo[2,1-b]thiazole with broad-spectrum anthelmintic activity” (J Med Chem, 1987)
